≈ marks a conversion by molar mass, not a printed value.
Assays:
[1] = Selectivity index, ratio of […] for toxicity in human A549 cells to MIC50 for antifungal activity against Aspergillus nidulans ATCC 38163; type: cell-based; conditions: read-out: Selectivity Index
Aspergillus nidulans = assay: Antifungal activity against Aspergillus nidulans ATCC 38163 incubated for 48 hrs by CLSI M38-A2 protocol based method; type: functional; conditions: ATCC 38163, 48 h, read-out: MIC100
[2] = Selectivity index, ratio of EC50 for toxicity in human A549 cells to MIC for antifungal activity against Candida parapsilosis ATCC 22019
[3] = Selectivity index, ratio of EC50 for toxicity in human BEAS2B cells to MIC for antifungal activity against Candida parapsilosis ATCC 22019; conditions: BEAS-2B cells
[4] = Selectivity index, ratio of EC50 for toxicity in human A549 cells to MIC100 for antifungal activity against Candida albicans ATCC 10231; type: cell-based; conditions: read-out: Selectivity Index
Procedure, shortened: (§1)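 Selectivity index is the EC50 against the mammalian line (A549 or BEAS-2B) divided by the MIC against the given fungal strain.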

Candida parapsilosis = assay: Antifungal activity against Candida parapsilosis ATCC 22019 incubated for 48 hrs by modified CLSI M27-A3 protocol based method; type: functional; conditions: Lodderomyces parapsilosis, ATCC 22019, 48 h; read-out: MIC100
Procedure, shortened: (§2)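 For C. albicans ATCC 10231, C. krusei ATCC 6258 and C. parapsilosis ATCC 22019, MIC-0 was read, meaning complete growth inhibition. For azole controls, MIC-2 (50% growth inhibition) was reported instead. Caspofungin and voriconazole were tested here; other controls came from earlier work.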

Candida albicans [5] = assay: Antifungal activity against ITC and FLC-resistant Candida albicans ATCC MYA-90819 incubated for 48 hrs by modified CLSI M27-A3 protocol based method; type: functional; conditions: ATCC MYA-90819, 48 h
Aspergillus terreus = assay: Antifungal activity against Aspergillus terreus ATCC MYA-3633 incubated for 48 hrs by CLSI M38-A2 protocol based method; type: functional; conditions: ATCC MYA-3633, 48 h, read-out: MIC100
[6] = Selectivity index, ratio of EC50 for toxicity in human BEAS2B cells to MIC50 for antifungal activity against ITC and FLC-susceptible Candida albicans ATCC MYA-2310; type: cell-based; conditions: BEAS-2B cells, read-out: Selectivity Index
Procedure, shortened: (§3)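 Ratio of the compound's EC50 against BEAS-2B cells to its MIC against the named C. albicans strain. […] For C. albicans strains other than ATCC 10231, trailing growth meant MIC-2 was taken, meaning 50% growth inhibition.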

Candida albicans [7] = assay: Antifungal activity against ITC and FLC-susceptible Candida albicans ATCC MYA-2310 incubated for 48 hrs by modified CLSI M27-A3 protocol based method; type: functional; conditions: ATCC MYA-2310, 48 h
[8] = Selectivity index, ratio of EC50 for toxicity in human A549 cells to MIC50 for antifungal activity against Candida krusei ATCC 6258
[9] = Selectivity index, ratio of EC50 for toxicity in human A549 cells to MIC50 for antifungal activity against Candida albicans ATCC 64124; type: cell-based; conditions: read-out: Selectivity Index; procedure, shortened: as §1
[10] = Selectivity index, ratio of EC50 for toxicity in human A549 cells to MIC50 for antifungal activity against ITC and FLC-resistant Candida albicans ATCC MYA-90819; type: cell-based; conditions: read-out: Selectivity Index; procedure, shortened: as §1
[11] = Selectivity index, ratio of EC50 for toxicity in human BEAS2B cells to MIC100 for antifungal activity against Candida albicans ATCC 10231; type: cell-based; conditions: BEAS-2B cells, read-out: Selectivity Index; procedure, shortened: as §1
[12] = Selectivity index, ratio of EC50 for toxicity in human BEAS2B cells to MIC50 for antifungal activity against Candida glabrata ATCC 2001; type: cell-based; conditions: BEAS-2B cells, read-out: Selectivity Index; procedure, shortened: as §1
Candida albicans [13] = assay: Antifungal activity against ITC and FLC-resistant Candida albicans ATCC 1237 incubated for 48 hrs by modified CLSI M27-A3 protocol based method; type: functional; conditions: ATCC 1237, 48 h
Procedure, shortened: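 Because these Candida strains show trailing growth, MIC-2 was read, meaning 50% growth inhibition. Caspofungin and voriconazole were tested here; other controls came from earlier work.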

Pichia kudriavzevii = assay: Antifungal activity against Candida krusei ATCC 6258 incubated for 48 hrs by modified CLSI M27-A3 protocol based method; type: functional; conditions: ATCC 6258, 48 h, read-out: MIC100; procedure, shortened: as §2
[14] = Selectivity index, ratio of […] for toxicity in human A549 cells to MIC50 for antifungal activity against Aspergillus flavus ATCC MYA-3631; type: cell-based; conditions: read-out: Selectivity Index
[15] = Toxicity in human BEAS2B cells assessed as reduction in cell viability incubated for 24 hrs by resazurin dye based assay; conditions: BEAS-2B cells
Procedure, shortened: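 Toxicity tested in the nucleated lines A549 and BEAS-2B to give EC50 values. Selectivity index is EC50 against the mammalian line divided by the MIC against a given fungal strain.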

[16] = Selectivity index, ratio of […] for toxicity in human A549 cells to MIC50 for antifungal activity against Aspergillus terreus ATCC MYA-3633; type: cell-based; conditions: read-out: Selectivity Index
[17] = Selectivity index, ratio of EC50 for toxicity in human BEAS2B cells to MIC50 for antifungal activity against ITC and FLC-susceptible Candida albicans ATCC MYA-2876; type: cell-based; conditions: BEAS-2B cells, read-out: Selectivity Index; procedure, shortened: as §3
[18] = Selectivity index, ratio of EC50 for toxicity in human A549 cells to MIC50 for antifungal activity against ITC and FLC-resistant Candida albicans ATCC 1237; type: cell-based; conditions: read-out: Selectivity Index; procedure, shortened: as §1
[19] = Selectivity index, ratio of EC50 for toxicity in human BEAS2B cells to MIC50 for antifungal activity against Candida albicans ATCC 64124; type: cell-based; conditions: BEAS-2B cells, read-out: Selectivity Index; procedure, shortened: as §1
[20] = Selectivity index, ratio of […] for toxicity in human BEAS2B cells to MIC50 for antifungal activity against Aspergillus nidulans ATCC 38163; type: cell-based; conditions: BEAS-2B cells, read-out: Selectivity Index
Aspergillus flavus = assay: Antifungal activity against Aspergillus flavus ATCC MYA-3631 incubated for 48 hrs by CLSI M38-A2 protocol based method; type: functional; conditions: ATCC MYA-3631, 48 h, read-out: MIC100
Candida albicans [21] = assay: Antifungal activity against Candida albicans ATCC 10231 incubated for 48 hrs by modified CLSI M27-A3 protocol based method; type: functional; conditions: ATCC 10231, 48 h, read-out: MIC100; procedure, shortened: as §2
Nakaseomyces glabratus = assay: Antifungal activity against Candida glabrata ATCC 2001 incubated for 48 hrs by modified CLSI M27-A3 protocol based method; type: functional; conditions: ATCC 2001, 48 h
[22] = Hemolytic activity in mouse erythrocytes assessed as hemolysis level at 7.8 ug/ml incubated for 1 hr at 37 degC; type: ADME, cell-based, Erythrocyte; conditions: read-out: Activity
Procedure, shortened: (§4)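 Mouse erythrocytes incubated 1 h at 37 °C with test agents over 1.95 to 125 µg/mL. Percent lysis is read for each concentration.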

[23] = Hemolytic activity in mouse erythrocytes assessed as hemolysis level at 1.95 ug/ml incubated for 1 hr at 37 degC; type: ADME, cell-based, Erythrocyte; conditions: read-out: Activity; procedure, shortened: as §4
[24] = Hemolytic activity in mouse erythrocytes assessed as hemolysis level at 31.3 ug/ml incubated for 1 hr at 37 degC; type: ADME, cell-based, Erythrocyte; conditions: read-out: Activity; procedure, shortened: as §4
[25] = Hemolytic activity in mouse erythrocytes assessed as hemolysis level at 3.9 ug/ml incubated for 1 hr at 37 degC; type: ADME, cell-based, Erythrocyte; conditions: read-out: Activity; procedure, shortened: as §4

| Compound | selectivity ratio [1] | MIC (Aspergillus nidulans) [µM] | selectivity ratio [2] | selectivity ratio [3] | selectivity ratio [4] | MIC (Candida parapsilosis) [µM] | MIC50 (Candida albicans [5]) [µM] | MIC (Aspergillus terreus) [µM] | selectivity ratio [6] | MIC50 (Candida albicans [7]) [µM] | selectivity ratio [8] | selectivity ratio [9] | selectivity ratio [10] | selectivity ratio [11] | selectivity ratio [12] | MIC50 (Candida albicans [13]) [µM] | MIC (Pichia kudriavzevii) [µM] | selectivity ratio [14] | EC50 at 24 h [15] [µg/mL] | selectivity ratio [16] | other results |
| --- | --- | --- | --- | --- | --- | --- | --- | --- | --- | --- | --- | --- | --- | --- | --- | --- | --- | --- | --- | --- | --- |
| CCCCCC(O)(Cn1cncn1)c1ccc(F)cc1 (stereo not drawn) | 8 | 14.1 (≈ 3.91 µg/mL) | 65 | 69 | 8 | 1.7 (≈ 0.471 µg/mL) | 3.5 (≈ 0.971 µg/mL) | 113 (≈ 31.3 µg/mL) | 8 | 14.1 (≈ 3.91 µg/mL) | 32 | 1 | 32 | 8 | 4 | 7 (≈ 1.94 µg/mL) | 3.5 (≈ 0.971 µg/mL) | 1 | 33 (≈ 119 µM) | 1 | selectivity ratio [17]: 4; selectivity ratio [18]: 16; selectivity ratio [19]: 1; selectivity ratio [20]: 8; MIC (Aspergillus flavus): > 113 µM; MIC (Candida albicans [21]): 14.1 µM (≈ 3.91 µg/mL); MIC50 (Nakaseomyces glabratus): 28.1 µM (≈ 7.79 µg/mL) |
| CCCCCC(O)(Cn1cncn1)c1ccc(Cl)cc1 (stereo not drawn) | 4 | 26.5 (≈ 7.79 µg/mL) | 522 | 522 | 16 | 0.2 (≈ 0.0588 µg/mL) | 6.6 (≈ 1.94 µg/mL) | > 106 | 2 | 53.1 (≈ 15.6 µg/mL) | 261 | 4 | 16 | 16 | 8 | 13.3 (≈ 3.91 µg/mL) | 0.41 (≈ 0.12 µg/mL) | 1 | > 31.3 | 1 | selectivity ratio [17]: 2; selectivity ratio [18]: 8; selectivity ratio [19]: 4; selectivity ratio [20]: 4; MIC (Aspergillus flavus): > 106 µM; MIC (Candida albicans [21]): 6.6 µM (≈ 1.94 µg/mL); MIC50 (Nakaseomyces glabratus): 13.3 µM (≈ 3.91 µg/mL) |
| CCCCCCCCC(O)(Cn1cncn1)c1ccc(F)cc1F (stereo not drawn) | 25 | 1.4 (≈ 0.472 µg/mL) | 200 | 217 | 6 | ≤ 0.18 | 5.8 (≈ 1.96 µg/mL) | 23.1 (≈ 7.79 µg/mL) | 7 | 5.8 (≈ 1.96 µg/mL) | 50 | 3 | 6 | 7 | 7 | 5.8 (≈ 1.96 µg/mL) | 0.71 (≈ 0.24 µg/mL) | 0.4 | 13 (≈ 38.5 µM) | 2 | hemolysis at 1 h, 7.8 ug/ml [22]: 46.8%; hemolysis at 1 h, 1.95 ug/ml [23]: 0%; hemolysis at 1 h, 31.3 ug/ml [24]: 68.4%; selectivity ratio [17]: 7; hemolysis at 1 h, 3.9 ug/ml [25]: 0%; selectivity ratio [18]: 6; selectivity ratio [19]: 3; selectivity ratio [20]: 27; MIC (Aspergillus flavus): 92.8 µM (≈ 31.3 µg/mL); MIC (Candida albicans [21]): 5.8 µM (≈ 1.96 µg/mL); MIC50 (Nakaseomyces glabratus): 5.8 µM (≈ 1.96 µg/mL) |
| CCCCCC(O)(Cn1cncn1)c1ccccc1F (stereo not drawn) | 77 | 1.7 (≈ 0.471 µg/mL) | 308 | 261 | 9 | 0.43 (≈ 0.119 µg/mL) | 1.7 (≈ 0.471 µg/mL) | 14.1 (≈ 3.91 µg/mL) | 32 | 3.5 (≈ 0.971 µg/mL) | 617 | 1 | 77 | 8 | 32 | 3.5 (≈ 0.971 µg/mL) | 0.22 (≈ 0.061 µg/mL) | 5 | > 31.3 | 9 | hemolysis at 1 h, 7.8 ug/ml [22]: 0%; hemolysis at 1 h, 1.95 ug/ml [23]: 0%; hemolysis at 1 h, 31.3 ug/ml [24]: 0%; selectivity ratio [17]: 32; hemolysis at 1 h, 3.9 ug/ml [25]: 0%; selectivity ratio [18]: 38; selectivity ratio [19]: 1; selectivity ratio [20]: 65; MIC (Aspergillus flavus): 28.1 µM (≈ 7.79 µg/mL); MIC (Candida albicans [21]): 14.1 µM (≈ 3.91 µg/mL); MIC50 (Nakaseomyces glabratus): 3.5 µM (≈ 0.971 µg/mL) |
| CCCC(O)(Cn1cncn1)c1ccc(Cl)cc1Cl (stereo not drawn) | 16 | 6.5 (≈ 1.95 µg/mL) | 1040 | 1040 | 130 | < 0.1 | 13 (≈ 3.9 µg/mL) | 13 (≈ 3.9 µg/mL) | 8 | 13 (≈ 3.9 µg/mL) | 522 | 8 | 8 | 130 | 8 | 26 (≈ 7.8 µg/mL) | 0.2 (≈ 0.06 µg/mL) | 2 | > 31.3 | 8 | selectivity ratio [17]: 16; selectivity ratio [18]: 4; selectivity ratio [19]: 8; selectivity ratio [20]: 16; MIC (Aspergillus flavus): 52 µM (≈ 15.6 µg/mL); MIC (Candida albicans [21]): 0.8 µM (≈ 0.24 µg/mL); MIC50 (Nakaseomyces glabratus): 13 µM (≈ 3.9 µg/mL) |
